Screens: PubChem BioAssay, several laboratories
Rows were chosen to be rich in hits. Some 3.8% of all compounds tested hit in one or more screens of this group.
RGS4 inh: human RGS4 inhibition; HEK293 M3R/RGS4 inducible, Fluo-4 calcium flux; hits give high values; triggered by carbachol at its EC20; AID 463165; P49798; actives 0.45% (n = 310,000); B-score at 10 µM;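 active = B-score, a plate-corrected calcium signal, over three deviations above library mean, with baseline fluorescence within five deviations of library mean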;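 note: RGS4 expression induced by doxycycline in cells with stable M3 receptor; B-score is computed from the integrated fluorescence ratio over baseline after carbachol; higher B-score means a larger calcium signal and so more RGS4 inhibition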
Target sequence (P49798 whole entry, looked up): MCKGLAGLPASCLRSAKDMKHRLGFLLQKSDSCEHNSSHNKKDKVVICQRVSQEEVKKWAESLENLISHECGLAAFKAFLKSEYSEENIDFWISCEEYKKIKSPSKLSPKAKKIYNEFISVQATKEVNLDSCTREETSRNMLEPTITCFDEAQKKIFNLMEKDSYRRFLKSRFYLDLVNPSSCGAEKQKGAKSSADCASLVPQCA
MrgX1 PAM: human MrgX1 positive allosteric modulation, primary screen; MrgX1-HEK293, Fluo-4 calcium flux, FDSS; hits give high values; B-score at 10 µM; actives 0.63% (n = 310,000);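 active = plate-corrected calcium response at least 3 library SD above typical, normal starting fluorescence, not activating the receptor alone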;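 note: compound read alongside a low EC10 to EC30 dose of BAM8-22 agonist; peak minus trough fluorescence over baseline measured at the second addition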
Target sequence (Q96LB2 whole entry, looked up): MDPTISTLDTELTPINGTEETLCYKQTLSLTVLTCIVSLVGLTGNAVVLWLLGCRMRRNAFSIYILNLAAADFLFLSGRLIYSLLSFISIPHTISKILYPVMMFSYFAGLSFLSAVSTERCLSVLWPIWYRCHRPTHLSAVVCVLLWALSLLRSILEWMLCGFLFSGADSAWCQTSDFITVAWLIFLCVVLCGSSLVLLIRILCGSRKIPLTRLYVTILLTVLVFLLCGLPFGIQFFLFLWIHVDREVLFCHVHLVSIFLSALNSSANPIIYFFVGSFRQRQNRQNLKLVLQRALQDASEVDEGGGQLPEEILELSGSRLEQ
Hep lipid drop: hepatic lipid droplet formation modulation. AML12 mouse hepatocytes, oleate lipid droplets, BODIPY imaging. inhibition, % at 6.5 µM. actives 0.4% (n = 240,000). AID 1656;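 active = lipid droplet intensity inhibited by at least 50%, with more than 500 cells counted; inconclusive = wells with under 300 cells, treated as cytotoxic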
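Technique: fluorescence imaging, 20x objective, two fields per well / Assay system: AML12 hepatocytes (mouse) / Measure: % inhibition of lipid droplet signal / Doses: 6.5 µM single-point dosing / Incubation: overnight exposure / Reagent: 100 µM oleic acid challenge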
MrgX1 antagonist: antagonists of human MrgX1 receptor; Q96LB2; MRGX1-HEK293 calcium flux, Fluo-4, BAM8-22 antagonism; hits give low values; B-score at 10 µM; actives 1.3% (n = 310,000); AID 588676;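 active = calcium-response B-score plate-corrected more than 3 library SD below zero, starting fluorescence within 5 deviations, no agonist response on first addition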;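 note: peak minus trough fluorescence over baseline after final BAM8-22 challenge near maximal dose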
RGS4 pot: RGS4 potentiation or activation; HEK293 M3R/inducible RGS4, carbachol calcium flux Fluo4; hits give low values; B-score at 10 µM; actives 0.92% (n = 310,000);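 active = B-score of the integrated calcium signal more than 4 SD below the library mean, with starting fluorescence not abnormally high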;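 note: negative B-score means reduced calcium response which marks RGS4 activation or potentiation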
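Material: M3R-expressing HEK293 line, RGS4 induced by doxycycline | Schedule: Overnight RGS4 induction, 30 min dye load 37 °C, 20 min compound RT | Measured by: Fluo4 fluorescence kinetic imaging of calcium | Read-out: Integrated calcium ratio converted to B score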
MrgX1 ag: human MrgX1 receptor agonism, primary screen. MrgX1-HEK293 cells, Fluo-4 calcium fluorescence, agonist mode; hits give high values. B-score at 10 µM. Q96LB2. actives 0.44% (n = 310,000);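 active = calcium response B-score plate-corrected fluorescence ratio at least 3 library SD, with starting fluorescence B-score inside 5 SD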
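Test system: HEK293 cells stably expressing human MrgX1 receptor; Input: fifteen thousand cells per well; Dosing: compound delivered in addition one of three; Schedule: overnight seeding, then 1 h dark dye loading; Technique: Fluo-4 NW calcium fluorescence; Measure: B-scored fluorescence response ratio; Controls: positive and negative controls per plate.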
* = called active by the depositor; i = inactive; ? = inconclusive; · = not tested or not shown.

SMILES	RGS4 inh	MrgX1 PAM	Hep lipid drop	MrgX1 antagonist	RGS4 pot	MrgX1 ag
O=C(c1ccc(Cn2cc([N+](=O)[O-])cn2)o1)N1CCCCCC1	i	i	1	i	i	i
CN(Cc1ccccc1)C(=O)C1CCN(S(=O)(=O)c2ccc(-n3cnnn3)cc2)CC1	i	i	-2	i	i	i
O=C(c1cc(-c2ccccc2)nc2ccccc12)N1CCN(c2ccccc2O)CC1	i	i	0	i	-7.1*	i
CCCCn1nnnc1SCC(=O)NNC(=O)C1CCCCC1	i	i	·	-5.1*	i	i
Cc1cccc(C(=O)Oc2ccc(/C=N/NC(=O)c3cc(O)cc(O)c3)cc2)c1	i	i	4	i	-10*	i
NC(=O)Cn1nc([N+](=O)[O-])nc1Oc1ccccc1C(=O)N1CCOCC1	i	i	11	-4.6*	i	i
CCn1c(=NC(=O)c2ccc(S(=O)(=O)N(C)C)cc2)sc2cccc(OC)c21	i	i	1	i	-7.2*	i
N#C/C(=C\c1cccc(O)c1)C(=O)Nc1ccc2c(c1)OCCO2	i	17*	0	i	i	i
CCc1occc(=O)c1Oc1cc(NN2CCCCC2)c([N+](=O)[O-])cc1[N+](=O)[O-]	i	i	-15	i	-8.2*	i
CN(C)CCOC1c2ccccc2CSc2ccccc21 (configuration not stated)	i	i	·	i	-8.9*	i
NNc1nc(-c2ccccc2Cl)nc2ccccc12	i	i	3	i	i	i
Clc1ccc(SCc2cc(Cl)nc(-c3ccccc3)n2)cc1	i	i	·	i	-7*	i
CC(C)(C)CC(=O)Nc1nn[nH]n1	i	i	14	i	i	i
Cc1cc(/C=c2\sc3nc4ccccc4n3c2=O)c(C)n1-c1ccc(C(=O)O)cc1	i	·	9	·	-7.3*	·
COc1ccc(N2CCN(CCCNC(=O)C(=O)c3c[nH]c4ccccc34)CC2)cc1	i	i	8	i	i	i
O=C(NC12CC3CC(CC(C3)C1)C2)c1ccccc1	i	i	7	i	i	i
O=C(NCc1ccc(Cl)cc1)C1CCC(CNS(=O)(=O)c2ccccc2)CC1 (configuration not stated)	i	i	19	i	i	i
Cc1ccc(NC(=O)CCC(=O)NNC(=O)Nc2cccc(Cl)c2)c(C)c1	i	i	4	i	i	i
COc1ccc(S(=O)(=O)N2CCCC2CNC(=O)C(=O)NCc2ccccn2)cc1 (configuration not stated)	i	i	·	i	i	i
CCCCN(C(=O)COC(=O)COc1c(C)cc(C)cc1C)c1c(N)n(CCC)c(=O)[nH]c1=O	i	i	·	-8.2*	i	i
O=C(/C=C/c1ccccc1)Nc1cccc(C(=O)O)c1	i	i	-1	-5.6*	i	i
Cc1cc(C(=O)NNS(=O)(=O)c2ccc(C(C)(C)C)cc2)nn1C(C)(C)C	i	9.8*	16	i	i	i
CCCCCCN(C(=O)CCCCCN1C(=O)NC(c2ccc(C(C)(C)C)cc2)C(C(=O)OCc2ccccc2)=C1C)C(C(=O)NCCCC)c1ccc(OCC(=O)OC)c(C(=O)OC)c1 (configuration not stated)	i	·	1	·	i	·
CN(Cc1ccccc1)C(=O)c1nc2ccccn2c1CN1CCC(N2CCOCC2)CC1	i	i	-6	i	i	i
Cc1ccc(C23CC4CC(CC(C(=O)NC(C)C(N)=O)(C4)C2)C3)cc1 (configuration not stated)	i	i	-6	i	i	i
SMILES	RGS4 inh	MrgX1 PAM	Hep lipid drop	MrgX1 antagonist	RGS4 pot	MrgX1 ag
O=C(NCc1csc2ccccc12)Nc1cc(Cl)cc(Cl)c1	i	i	24	-4.6*	i	i
CCCCCCCCCC[N+](C)(C)CC/C=C1/c2ccccc2Sc2ccc(Cl)cc21	i	i	·	i	i	i
CC1=N/C(=C/c2ccc([N+](=O)[O-])cc2)C(=O)N1c1ccc(Cl)cc1Cl	i	15*	12	i	i	i
Nc1nnnn1/N=C/c1ccccc1OCc1ccc(Cl)cc1	i	i	16	i	i	i
CC(C)CCNC(=O)CSc1nnc(-c2ccc(S(=O)(=O)N3CCCC3)cc2)n1C	i	i	14	-5.4*	i	i
O=C(CN1CCCCC1)Nc1ccc(Br)cc1[N+](=O)[O-]	i	i	1	i	i	i
CN(C)c1ccnc(NCc2ccccc2)c1C#N	i	i	·	i	i	i
O=C(CN1CCCCCC1)Nc1ccccc1Oc1ccccc1	i	i	11	i	-7.2*	i
CCOc1ccc2ncc(C(=O)c3ccc(OC)cc3)c(N3CCN(CC)CC3)c2c1	i	i	3	i	i	i
Cc1ccc(CSCCNC(=O)CN(c2cccc([N+](=O)[O-])c2)S(C)(=O)=O)cc1	i	9.9*	-10	i	i	i
O=C(O)c1cccc(NC(=S)NC(=O)c2ccc(-c3ccc(Cl)cc3)o2)c1	i	i	3	i	i	i
COC(=O)c1c2c(nc3ccccc13)CCC2	i	i	-3	i	i	i
Cc1ccc(C(=O)OC(C)C(=O)Nc2ccc(S(N)(=O)=O)cc2)cc1S(=O)(=O)N1CCOCC1 (configuration not stated)	i	i	·	i	i	i
CCOc1ccc(NS(=O)(=O)c2ccc(C(=O)NCC(c3ccc(OC)cc3)N3CCOCC3)cc2)cc1 (configuration not stated)	i	i	·	i	i	i
CCc1nnc(NS(=O)(=O)c2ccc(NCc3cc(Br)ccc3O)cc2)s1	i	i	-5	i	i	i
COc1ccccc1S(=O)(=O)Cc1ccc(C(=O)N2CCCC2)o1	i	i	·	i	i	i
COc1cccc(-c2c(C(=O)N/N=C(\C)c3ccco3)nnn2-c2nonc2N)c1	i	i	0	i	i	i
Cn1cnnc1SCCC(=O)Nc1ccccc1	i	i	·	i	i	i
COc1cc(-c2nnc(CSc3nnc(Nc4ccc(Oc5ccccc5)cc4)s3)o2)cc(OC)c1OC	i	i	18	i	i	i
CC(C(=O)Nc1sc2c(c1C(=O)NCc1ccco1)CCCC2)N1C(=O)c2ccccc2C1=O (configuration not stated)	i	i	0	i	i	i
O=C(CCSc1ccc(Cl)cc1)NC1CCCC1	i	i	-3	i	i	i
COc1ccc2nc(C)cc(N/N=C/c3cccc(OC)c3O)c2c1	i	i	7	i	-11*	i
